Measurements published in PMC7983942 (Clinical Pharmacology and Therapeutics, 2020).

Columns and labels:
Type in all cases: in vitro ADME
OATP1B3 = biological target: T1, OATP1B3 (Homo sapiens, UniProt Q9NPD5); assay: Uptake into transporter-transfected vs wild-type HEK293 cells; conditions: rosuvastatin 1 µM, two to four minutes
T1 sequence (Q9NPD5 1-702): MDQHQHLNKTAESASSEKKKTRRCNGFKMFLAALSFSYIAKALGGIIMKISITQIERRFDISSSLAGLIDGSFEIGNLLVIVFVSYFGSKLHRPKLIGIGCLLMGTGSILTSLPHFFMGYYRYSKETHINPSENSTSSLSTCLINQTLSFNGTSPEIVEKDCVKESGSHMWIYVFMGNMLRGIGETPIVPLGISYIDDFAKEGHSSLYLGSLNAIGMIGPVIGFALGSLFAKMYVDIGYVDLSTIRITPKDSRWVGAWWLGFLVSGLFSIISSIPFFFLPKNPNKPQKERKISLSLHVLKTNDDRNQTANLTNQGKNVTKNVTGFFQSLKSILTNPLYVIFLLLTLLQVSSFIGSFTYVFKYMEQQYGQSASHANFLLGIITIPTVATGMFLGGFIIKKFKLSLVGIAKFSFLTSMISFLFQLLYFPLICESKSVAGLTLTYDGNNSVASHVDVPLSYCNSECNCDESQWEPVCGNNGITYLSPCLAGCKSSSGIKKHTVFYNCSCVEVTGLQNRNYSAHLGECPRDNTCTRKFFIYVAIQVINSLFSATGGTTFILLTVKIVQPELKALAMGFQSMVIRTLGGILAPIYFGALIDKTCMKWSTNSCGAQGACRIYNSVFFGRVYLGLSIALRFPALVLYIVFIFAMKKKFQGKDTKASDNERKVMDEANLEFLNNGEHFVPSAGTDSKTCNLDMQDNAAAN
In short: (§1)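 HEK293 cells stably transfected with OATP1B1*1A, OATP1B3 or OATP2B1, plus wild-type cells, were seeded on poly-D-lysine plates. Culture was 48 h at 37°C in DMEM with 10% FBS, pyruvate, nonessential amino acids and GlutaMAX. Test compound was 1 µM for 2 min; rosuvastatin probe was 1 µM over 2–4 min. Cells were washed four times in ice-cold buffer and lysed in methanol with internal standard. Readouts were uptake ratio versus wild-type and glucuronide/probe ratio of ratios; mean ± SD, n=3 in one experiment.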

OATP2B1 = biological target: T2, OATP2B1 (Homo sapiens, UniProt O94956); assay: as above; conditions: rosuvastatin 1 µM, two to four minutes
T2 sequence (O94956 1-709): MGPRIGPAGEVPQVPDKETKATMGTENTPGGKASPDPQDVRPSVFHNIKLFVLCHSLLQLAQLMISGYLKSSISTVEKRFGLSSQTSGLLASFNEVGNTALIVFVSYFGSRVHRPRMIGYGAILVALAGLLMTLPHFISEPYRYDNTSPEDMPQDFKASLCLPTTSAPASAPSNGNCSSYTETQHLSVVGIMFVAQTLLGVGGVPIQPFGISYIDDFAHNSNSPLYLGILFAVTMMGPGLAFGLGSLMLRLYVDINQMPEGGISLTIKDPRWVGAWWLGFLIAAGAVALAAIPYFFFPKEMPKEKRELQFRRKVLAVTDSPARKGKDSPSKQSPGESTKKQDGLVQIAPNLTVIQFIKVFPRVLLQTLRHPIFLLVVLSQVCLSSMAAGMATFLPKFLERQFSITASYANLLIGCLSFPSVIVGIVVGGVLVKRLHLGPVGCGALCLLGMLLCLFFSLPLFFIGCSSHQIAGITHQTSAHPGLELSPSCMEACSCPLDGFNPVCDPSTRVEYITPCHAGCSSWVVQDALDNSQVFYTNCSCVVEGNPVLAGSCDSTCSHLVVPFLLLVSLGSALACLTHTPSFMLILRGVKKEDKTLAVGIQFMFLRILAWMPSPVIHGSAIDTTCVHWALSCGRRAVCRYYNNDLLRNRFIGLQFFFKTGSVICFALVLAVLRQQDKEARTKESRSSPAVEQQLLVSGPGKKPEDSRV
In short: as §1

OATP1B1*5 = biological target: T3, OATP1B1*5 (Homo sapiens, UniProt Q9Y6L6, V174A); assay: Uptake into OATP1B1 variant-transfected vs wild-type HEK293 cells; conditions: for Uptake ratio (vs. wild‐type HEK293 cells): 2 minutes
T3 sequence (Q9Y6L6 1-691 V174A): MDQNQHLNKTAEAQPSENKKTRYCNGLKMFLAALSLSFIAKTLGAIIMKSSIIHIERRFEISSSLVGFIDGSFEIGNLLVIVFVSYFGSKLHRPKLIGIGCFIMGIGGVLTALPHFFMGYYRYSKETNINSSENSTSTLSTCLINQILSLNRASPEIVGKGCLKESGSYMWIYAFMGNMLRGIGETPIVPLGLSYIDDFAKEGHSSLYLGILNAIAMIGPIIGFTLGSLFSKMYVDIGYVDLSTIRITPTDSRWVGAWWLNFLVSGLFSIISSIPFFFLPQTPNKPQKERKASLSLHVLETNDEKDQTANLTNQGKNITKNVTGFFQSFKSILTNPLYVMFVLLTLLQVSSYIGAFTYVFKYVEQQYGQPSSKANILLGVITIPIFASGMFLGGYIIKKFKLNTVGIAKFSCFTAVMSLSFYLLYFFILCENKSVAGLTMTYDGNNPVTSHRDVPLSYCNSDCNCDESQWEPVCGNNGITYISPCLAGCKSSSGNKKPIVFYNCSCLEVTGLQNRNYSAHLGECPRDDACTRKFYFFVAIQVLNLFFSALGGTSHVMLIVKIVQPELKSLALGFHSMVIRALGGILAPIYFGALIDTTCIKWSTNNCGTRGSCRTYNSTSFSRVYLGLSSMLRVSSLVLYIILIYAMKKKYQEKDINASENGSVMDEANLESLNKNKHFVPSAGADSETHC
In short: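 HEK293 cells stably expressing an OATP1B1 variant, alongside wild-type HEK293, were seeded at 0.5–1.2 × 10⁵ cells/well on poly-D-lysine plates. They grew 48 h at 37°C and 5% CO₂ in DMEM with 10% FBS, 1% pyruvate, nonessential amino acids and GlutaMAX. Substrate was 1 µM (0.5 µM where footnoted) for 2 min, then four ice-cold buffer washes and methanol lysis with internal standard. Uptake ratio (transfected/wild-type) is expressed as % of OATP1B1*14 in the same experiment; n=3 determinations.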

[1] = experiment 1, substrate concentration 0.5 µM

## CC(C)c1nc(N(C)S(C)(=O)=O)nc(-c2ccc(F)cc2)c1/C=C/[C@@H](O)C[C@@H](O)CC(=O)O [Rosuvastatin]
OATP1B3
  Uptake ratio (vs. wild‐type HEK293 cells), probe: 69.8 ± 1.9
OATP2B1
  Uptake ratio (vs. wild‐type HEK293 cells), probe: 71.1 ± 9.6
OATP1B1*5; [1]
  Uptake ratio as percentage of OATP1B1*14 in the same experiment: 16%
  Uptake ratio (vs. wild‐type HEK293 cells): 2.4 ± 0.4
OATP1B1*5; experiment 2, substrate 1 µM
  Uptake ratio as percentage of OATP1B1*14 in the same experiment: 15%
  Uptake ratio (vs. wild‐type HEK293 cells): 5.9 ± 0.5
